This note sets out measurements from ChEMBL document CHEMBL4382263, “Spirostaphylotrichin X from a Marine-Derived Fungus as an Anti-influenza Agent Targeting RNA Polymerase PB2” (J Nat Prod, 2018).

In data set [1] the test system is Influenza A virus (A/Puerto Rico/8/1934(H1N1)). The data set can be described thus: Inhibition of RNA-dependent RNA polymerase in Influenza A virus (A/PR/8/34(H1N1)) infected in human 293T cells assessed as reduction in viral RNA level at 10 uM measured at 3 and 6 hrs post infection by RT-PCR method. Type of data set: cell-based.
The subject of data set [2] is Cynodon dactylon. The data set can be described thus: Inhibition of seed germination in Cynodon dactylon at 100 ug/ml after 7 days. Type of data set: functional, organism-based. The method, boiled down: (§1)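 Ten surface-sterilised seeds per well on agar. Test solution at 100 μg/mL in 5% EtOH added; three wells per sample. Incubated at 20 °C, 12:12 h photoperiod, 7 days; germination scored.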

Data set [3] deals with Arabidopsis thaliana. The data set can be described thus: Inhibition of seed germination in Arabidopsis thaliana at 100 ug/ml after 7 days. It is filed as functional, organism-based. The method, boiled down:
as §1

In data set [4] the test system is ACHN. The data set can be described thus: Cytotoxicity against human ACHN cells by MTT assay. Type of data set: functional, cell-based.
Data set [5] concerns 786-0. The experiment in a line: Cytotoxicity against human 786-O cells by MTT assay. It is filed as functional, cell-based.
Data set [6] deals with OS-RC-2. The experiment in a line: Cytotoxicity against human OS-RC2 cells by MTT assay. Type of data set: functional, cell-based.
For data set [7], the system named is HepG2. The data set can be described thus: Cytotoxicity against human HepG2 cells by MTT assay. It is filed as functional, cell-based.
Data set [8] concerns SGC-7901. The experiment in a line: Cytotoxicity against human SGC7901 cells by MTT assay. It is filed as functional, cell-based.
Data set [9] concerns Escherichia coli. The data set can be described thus: Antibacterial activity against Escherichia coli ATCC 25922. It is filed as functional.
For data set [10], the system named is Staphylococcus aureus. The data set can be described thus: Antibacterial activity against Staphylococcus aureus subsp. aureus Rosenbach ATCC 25923. Type of data set: functional.
In data set [11] the test system is Erysipelothrix rhusiopathiae. The data set can be described thus: Antibacterial activity against Erysipelothrix rhusiopathiae ATCC 19414. Type of data set: functional.
A short description of data set [12]: Antibacterial activity against Pasteurella multocida subsp. multocida ATCC 43137. Type of data set: functional.
Data set [13] relates to Influenza A virus H3N2. The data set can be described thus: Antiviral activity against Influenza A virus (A/Aichi/2/68(H3N2)) infected in MDCK cells assessed as reduction in virus-induced cytopathic effect by MTT assay. Type of data set: functional, organism-based. As to conditions: A/Aichi/2/1968(H3N2). The method, boiled down:
(§2)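 MTT-based cytopathic-effect reduction assay in MDCK cells. Run in triplicate; IC50 reported as mean ± SD.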

Data set [14] is described as follows: Cytotoxicity against MDCK cells by MTT assay. As to conditions: dog. It is filed as cell-based, Canis lupus familiaris. The method, boiled down:
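MDCK viability measured by MTT at concentrations up to 200 μM. Run in triplicate; CC50 reported.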

The subject of data set [15] is Influenza A virus. The data set can be described thus: Antiviral activity against Influenza A virus (A/FM-1/1/47(H1N1)) infected in MDCK cells assessed as reduction in virus-induced cytopathic effect by MTT assay. Type of data set: functional, organism-based. The following applies: A/Fort Monmouth/1/1947(H1N1). The method, boiled down:
as §2

For data set [16], the system named is Influenza A virus. The experiment in a line: Antiviral activity against Influenza A virus (A/PR/8/34(H1N1)) infected in MDCK cells assessed as reduction in virus-induced cytopathic effect by MTT assay. The following applies: A/Puerto Rico/8/1934(H1N1). It is filed as functional, organism-based. The method in brief: as §2
Data set [17] has as its system Influenza A virus. The experiment in a line: Antiviral activity against Influenza A virus isolate 690 (H3) infected in MDCK cells assessed as reduction in virus-induced cytopathic effect by MTT assay. It is filed as functional, organism-based. The method in brief:
as §2

In data set [18] the test system is Influenza A virus. The data set can be described thus: Antiviral activity against Influenza A virus (A/PR/8/34(H1N1)) infected in MDCK cells assessed as reduction in plaque formation after 72 hrs by crystal violet staining based assay. It is filed as functional, organism-based. The following applies: A/Puerto Rico/8/1934(H1N1). The method in brief: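 MDCK monolayers infected with PR8 at MOI 0.005 for 1 h at 37 °C. Overlay of serum-free MEM with serially diluted compound, 2% microcrystalline cellulose and 1.5 μg/mL trypsin. After 72 h, cells fixed and stained with 4% paraformaldehyde/2% crystal violet for 20 min; plaques assessed.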

Data set [19] concerns Influenza A virus. The experiment in a line: Antiviral activity against Influenza A virus (A/PR/8/34(H1N1)) infected in MDCK cells assessed as reduction in viral NP protein expression after 24 hrs by DAPI staining based fluorescence microscopic method. It is filed as functional, organism-based. As to conditions: A/Puerto Rico/8/1934(H1N1). The method, boiled down: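 MDCK cells infected at MOI 0.01 for 1 h, then given increasing concentrations for 24 h. Fixed in 4% paraformaldehyde and blocked with 3% BSA. Stained with anti-NP (1:200, overnight, 4 °C), then FITC secondary (4 h, RT); DAPI nuclear stain; fluorescence microscopy.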

Data set [20] deals with Influenza A virus. The data set can be described thus: Antiviral activity against Influenza A virus (A/PR/8/34(H1N1)) infected in MDCK cells assessed as reduction in viral HA mRNA expression after 24 hrs by qRT-PCR method. It is filed as functional, organism-based. The following applies: A/Puerto Rico/8/1934(H1N1). The method, boiled down: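 Infected MDCK cells treated with a concentration series for 24 h. Total RNA reverse-transcribed; viral HA mRNA quantified by qRT-PCR with GAPDH as internal control. Triplicate, mean ± SD.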

For data set [21], the system named is Influenza A virus. The data set can be described thus: Antiviral activity against Influenza A virus (A/PR/8/34(H1N1)) infected in MDCK cells assessed as reduction in viral NP protein expression after 24 hrs by Western blot method. It is filed as functional, organism-based. The following applies: A/Puerto Rico/8/1934(H1N1). The method in brief:
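MDCK monolayers infected with PR8 at MOI 0.01 for 1 h at 37 °C, then given serial dilutions. At 24 h, lysates equalised for protein and run on 10% SDS-PAGE. NP detected with anti-NP (1:1000) and HRP secondary, β-actin as loading control; ECL read-out.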

Data set [22] concerns Influenza A virus. The data set can be described thus: Antiviral activity against Influenza A virus (A/PR/8/34(H1N1)) infected in MDCK cells assessed as reduction in virus-induced cytopathic effect pretreated with virus for 30 mins followed by viral infection incubated for 30 mins and measured after 48 hrs by MTT assay. Type of data set: functional, organism-based. The following applies: A/Puerto Rico/8/1934(H1N1). The method, boiled down:
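Preinfection: PR8 (MOI 0.01) mixed with compound for 30 min at 37 °C, then added to MDCK cells for 30 min. Medium replaced with fresh medium containing 1 μg/mL TPCK-trypsin. Viability by MTT after a further 48 h.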

For data set [23], the system named is Influenza A virus. The data set can be described thus: Antiviral activity against Influenza A virus (A/PR/8/34(H1N1)) infected in MDCK cells assessed as reduction in virus-induced cytopathic effect treated post viral infection for 1 hr and measured after 48 hrs by MTT assay. It is filed as functional, organism-based. The following applies: A/Puerto Rico/8/1934(H1N1). The method in brief:
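Postinfection: infected MDCK cells given increasing concentrations for 1 h at 37 °C, then medium replaced. Viability by MTT after a further 48 h.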

In data set [24] the test system is Influenza A virus. The experiment in a line: Antiviral activity against Influenza A virus (A/PR/8/34(H1N1)) infected in MDCK cells assessed as reduction in virus-induced cytopathic effect co-treated with viral infection for 30 mins and measured after 48 hrs by MTT assay. The following applies: A/Puerto Rico/8/1934(H1N1). It is filed as functional, organism-based. The method, boiled down:
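Entire-infection: virus–compound mixture (PR8, MOI 0.01, 30 min at 37 °C) added to MDCK cells. Unabsorbed virus removed; fresh medium with 1 μg/mL TPCK-trypsin plus compound added. Viability by MTT after 48 h.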

For data set [25], the target named is Hemagglutinin (Influenza A virus (A/Puerto Rico/8/1934(H1N1))) (UniProt P03452). The data set can be described thus: Inhibition of Influenza A virus (A/PR/8/34(H1N1)) HA-mediated chicken erythrocytes hemagglutination preincubated for 30 mins followed by erythrocytes addition and measured for 1 hr. The method in brief:
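Twofold serial compound dilutions mixed with PR8 at different titres for 30 min at RT. 0.5% chicken erythrocytes added; read after 1 h at 37 °C. Virus diluent without compound as negative control, PBS as blank.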

Data set [26] has as its target Neuraminidase (Influenza A virus (A/Puerto Rico/8/1934(H1N1))) (UniProt P03468). The experiment in a line: Inhibition of Influenza A virus (A/PR/8/34(H1N1)) NA assessed as reduction in viral particle release using 2-(4-methylumbelliferyl)-alpha-D-N-acetylneuraminic acid sodium as substrate preincubated for 30 mins followed by substrate addition and measured for 1 hr by fluorescence assay. The method, boiled down: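 PR8 in reaction buffer mixed with twofold-diluted compound for 30 min at 37 °C. 20 μM MUNANA substrate added for 1 h at 37 °C; stopped with 14 mM NaOH. 4-MU fluorescence read at ex 340/em 440 nm.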

Data set [27] deals with Influenza A virus. The data set can be described thus: Antiviral activity against Influenza A virus (A/PR/8/34(H1N1)) infected in MDCK cells assessed as reduction in viral NP production at 10 uM measured 10 hrs post infection by Western blot analysis. It is filed as functional, organism-based. The following applies: Influenza A virus (A/Puerto Rico/8/1934(H1N1)). The method in brief: (§3)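 Compound added to PR8-infected MDCK cells at defined time points covering the first replication cycle. At 10 h postinfection, NP measured by Western blot and HA mRNA by quantitative RT-PCR.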

Data set [28] relates to Influenza A virus. The experiment in a line: Antiviral activity against Influenza A virus (A/PR/8/34(H1N1)) infected in MDCK cells assessed as reduction in viral HA mRNA level at 10 uM measured 10 hrs post infection by qRT-PCR analysis. Type of data set: functional, organism-based. The following applies: Influenza A virus (A/Puerto Rico/8/1934(H1N1)). The method in brief: as §3

The target of data set [29] is Polymerase basic protein 2 (Influenza A virus (strain A/Puerto Rico/8/1934 H1N1)) (UniProt P03428). The experiment in a line: Inhibition of fluorescently-labeled m7GTP binding to Influenza A virus RNA polymerase PB2 preincubated for 15 mins followed by m7GTP addition measured after 1 hr by HTRF assay. The method in brief: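 PB2 protein preincubated with compound at different concentrations for 15 min at RT. Premixed fluorescent probe (m7GTP cap analogue) added; HTRF read after 1 h. Three independent experiments, mean ± SD.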
Polymerase basic protein 2 (Influenza A virus (strain A/Puerto Rico/8/1934 H1N1)), sequence (P03428 whole entry, looked up): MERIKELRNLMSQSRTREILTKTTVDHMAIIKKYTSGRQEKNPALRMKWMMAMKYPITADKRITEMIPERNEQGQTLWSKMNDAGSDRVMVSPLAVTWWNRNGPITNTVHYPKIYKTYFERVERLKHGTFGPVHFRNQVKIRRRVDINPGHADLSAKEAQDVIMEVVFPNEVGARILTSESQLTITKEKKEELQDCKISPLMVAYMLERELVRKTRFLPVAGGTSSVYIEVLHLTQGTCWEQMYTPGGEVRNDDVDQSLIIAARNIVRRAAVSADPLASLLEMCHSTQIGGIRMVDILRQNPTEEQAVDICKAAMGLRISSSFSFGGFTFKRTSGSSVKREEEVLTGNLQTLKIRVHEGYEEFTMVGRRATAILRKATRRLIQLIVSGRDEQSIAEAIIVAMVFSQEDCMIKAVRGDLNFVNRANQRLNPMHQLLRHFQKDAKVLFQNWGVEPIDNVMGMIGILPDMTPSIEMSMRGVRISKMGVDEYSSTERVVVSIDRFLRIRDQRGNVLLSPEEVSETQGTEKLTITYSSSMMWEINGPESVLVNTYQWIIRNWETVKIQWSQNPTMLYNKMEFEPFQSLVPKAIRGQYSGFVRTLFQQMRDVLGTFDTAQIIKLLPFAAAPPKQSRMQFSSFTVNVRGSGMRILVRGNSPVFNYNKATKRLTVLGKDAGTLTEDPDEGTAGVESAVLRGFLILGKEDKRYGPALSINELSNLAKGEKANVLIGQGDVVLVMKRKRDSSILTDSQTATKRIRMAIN

Data set [30] deals with Polymerase basic protein 2 (Influenza A virus (strain A/Puerto Rico/8/1934 H1N1), UniProt P03428). The experiment in a line: Binding affinity to Influenza A virus RNA polymerase PB2 by SPR assay. The method, boiled down:
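PB2-cap protein (0.5 μM) immobilised on CM5 chip at pH 5.0. Compound injected at 7.8–125 nM for 180 s at 50 μL/min, 25 °C; chip regenerated with 50 mM NaOH. KD from fitted sensorgrams; reference compound included.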

Calls of active or inactive are those of the source. The rule behind the calls is not given here.

Polymerase basic protein 2, sequence (P03428 whole entry): as the sequence (P03428 whole entry, looked up) above
Hemagglutinin (Influenza A virus (A/Puerto Rico/8/1934(H1N1))), sequence (P03452 whole entry): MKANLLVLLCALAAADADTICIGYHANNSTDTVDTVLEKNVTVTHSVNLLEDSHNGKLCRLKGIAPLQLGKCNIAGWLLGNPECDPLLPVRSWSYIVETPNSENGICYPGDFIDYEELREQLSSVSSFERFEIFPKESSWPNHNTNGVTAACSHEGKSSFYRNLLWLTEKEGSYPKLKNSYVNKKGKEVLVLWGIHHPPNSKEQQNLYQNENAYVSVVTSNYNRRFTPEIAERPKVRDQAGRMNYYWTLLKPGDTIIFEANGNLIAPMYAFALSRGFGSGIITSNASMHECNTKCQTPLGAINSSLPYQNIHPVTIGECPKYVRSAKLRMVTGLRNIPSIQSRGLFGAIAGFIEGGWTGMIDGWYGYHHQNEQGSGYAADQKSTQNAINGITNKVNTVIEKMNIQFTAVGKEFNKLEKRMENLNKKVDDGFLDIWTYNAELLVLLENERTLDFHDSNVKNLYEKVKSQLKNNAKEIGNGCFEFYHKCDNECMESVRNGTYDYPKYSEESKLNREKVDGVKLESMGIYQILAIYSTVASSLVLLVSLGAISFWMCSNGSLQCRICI
Neuraminidase (Influenza A virus (A/Puerto Rico/8/1934(H1N1))), sequence (P03468 whole entry): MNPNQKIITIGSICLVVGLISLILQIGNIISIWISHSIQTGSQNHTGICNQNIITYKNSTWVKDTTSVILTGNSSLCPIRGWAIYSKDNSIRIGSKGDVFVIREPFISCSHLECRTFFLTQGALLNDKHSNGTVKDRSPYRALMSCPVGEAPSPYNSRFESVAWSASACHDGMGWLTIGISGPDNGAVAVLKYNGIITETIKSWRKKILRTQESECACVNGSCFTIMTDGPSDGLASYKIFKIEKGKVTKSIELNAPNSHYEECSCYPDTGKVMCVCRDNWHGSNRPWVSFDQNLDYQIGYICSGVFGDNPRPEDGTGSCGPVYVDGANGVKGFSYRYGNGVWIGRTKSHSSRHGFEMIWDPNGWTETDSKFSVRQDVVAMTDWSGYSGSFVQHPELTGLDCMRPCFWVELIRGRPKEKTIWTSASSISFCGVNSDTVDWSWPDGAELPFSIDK

Take `CCC(CC)[C@H](NC(C)=O)[C@@H]1[C@H](O)[C@@H](C(=O)O)C[C@H]1NC(=N)N`: the inhibition entry in [1] was “inactive”.

`CC/C=C1/C=CC(=O)[C@@H](O)[C@]12C(=O)N(OC)[C@@](C)(OC)[C@@H]2O`: the inhibition entry in [2], in data set [3], in data set [25] and in data set [26] was “inactive” each time. The IC50 in [4] is > 50 µM; in [5] it was > 50 µM; in data set [6] it was > 50 µM; in [7] it was > 50 µM; in data set [8], > 50 µM; in data set [13], 4.1 µM. Further, the figures for the IC50 in data set [15], in [16] and in data set [17] were 5.5 µM, 1.6 µM and 1.7 µM, respectively. For the same molecule, the MIC in data set [9], in data set [10], in [11] and in data set [12] was > 100 mg/L each time. Besides, the CC50 in data set [14] was > 200 µM. For the same molecule, the Activity entry in data set [18], in data set [19], in data set [20] and in data set [21] was “Dose-dependent effect” in each case. Besides, the outcome in data set [22] was inactive. Also, the result in data set [23], in data set [24], in [27] and in data set [28] was Active. Moreover, the inhibition entry in data set [1] was “Active”. The inhibition entry in data set [29] is “Dose-dependent effect”. Further, the Kd in data set [30] was found to be 0.077 µM.

Regarding `O=c1oc2cc(O)cc(O)c2c2ccccc12`, binding in data set [30] was characterised by a dissociation constant (Kd) of 3.6 µM.

In the case of `C=C1[C@H](O)[C@@]2(C(=O)N1OC)/C(=C\CC)C=CC(=O)[C@H]2O`, the inhibition result in [2] and in data set [3] was “inactive” each time. Besides, the concentration for half-maximal inhibition (IC50) in data set [4] was > 50 µM; in data set [5] it was > 50 µM; in [6], > 50 µM; in [7] it was > 50 µM; in data set [8], > 50 µM; in data set [16], 21 µM. The MIC in [9], in data set [10], in data set [11] and in data set [12] was > 100 mg/L throughout.
